Tests used:
Assay type in all cases: functional, cell-based
A2780 = assay: Antiproliferative activity against human A2780 cells measured after 72 hrs by sulforhodamine B assay; conditions: A2780, 72 h
Outline: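 A2780 cells grown in RPMI-1640 with L-glutamine, 10% FBS and 1% antibiotic-antimycotic, 37 °C, 5% CO2, subcultured at 80–90% confluence; seeded at 25000 cells per mL in 96-well plates; compound exposure 72 h at 37 °C; sulforhodamine B read-out; three independent experiments, each in triplicate.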

DU-145 = assay: Antiproliferative activity against human DU145 cells measured after 72 hrs by sulforhodamine B assay; conditions: DU-145, 72 h
Outline: (§1)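 SRB antiproliferation assay: cells seeded at 100,000 cells per mL in 96-well plates, incubated with compound 72 h at 37 °C in 95% air/5% CO2; sulforhodamine B staining read-out; three independent experiments, each in triplicate.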

HT-29 = assay: Antiproliferative activity against human HT-29 cells measured after 72 hrs by sulforhodamine B assay; conditions: HT-29, 72 h; outline: as §1
HeLa = assay: Antiproliferative activity against human HeLa cells measured after 72 hrs by sulforhodamine B assay; outline: as §1
MCF7 = assay: Antiproliferative activity against human MCF7 cells measured after 72 hrs by sulforhodamine B assay; conditions: MCF7, 72 h
Outline: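 SRB assay. MCF-7 cells grown in RPMI-1640 with L-glutamine, 10% FBS and 1% antibiotic-antimycotic, at 37 °C in 95% air/5% CO2, and subcultured at 80–90% confluence. Seeded at 6000 cells per mL in 96-well plates, exposed for 72 h at 37 °C, then read by sulforhodamine B staining. Three independent experiments, each in triplicate.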

Structure (SMILES)	IC50 (A2780) [µM]	IC50 (DU-145) [µM]	IC50 (HT-29) [µM]	IC50 (HeLa) [µM]	IC50 (MCF7) [µM]
CC(=O)O[C@H]1C(=O)[C@@]2(C)[C@H]([C@H](OC(=O)c3ccccc3)[C@]3(O)C[C@H](OC(=O)[C@H](O)[C@@H](NC(=O)c4ccccc4)c4ccccc4)C(C)=C1C3(C)C)[C@]1(OC(C)=O)CO[C@@H]1C[C@@H]2O [PACLITAXEL]	0.018	0.001	–	–	–
C=C(CC[C@@]1(C)O[C@H]2O[C@H]3C[C@H]1[C@]21CC[C@@H]2[C@@]4(C)CC[C@H](O)C[C@@H]4C[C@H](O)[C@@]2(O)[C@H]31)C(C)C	> 10	> 10	> 10	> 10	> 10
COc1cc(=O)oc(/C=C/C=C/C=C/C(C)=C/[C@]2(C)O[C@H](C)[C@](C)(O)[C@@H]2O)c1C	5.7 to 8.2	> 10	> 10	> 10	4.2 to 6
C=C(CC[C@]1(C)O[C@@H]2O[C@@]34[C@H](O)C[C@H]5C[C@@H](O)CC[C@]5(C)[C@H]3CC[C@]23[C@H]4[C@H](O)C[C@@H]31)C(C)C	> 10	> 10	9.8	> 10	> 10

— ChEMBL document CHEMBL4414567, “α-Pyrone and Sterol Constituents of Penicillium aurantiacobrunneum, a Fungal Associate of the Lichen Niebla homalea” (J Nat Prod, 2019)
